# pIC50: −log10 of the molar value. Activity calls are given as the source filed them. The calls are words filed in the database; no cut-off is given here.
# Experiments:
# [1] = biological target: Sodium- and chloride-dependent betaine transporter (Homo sapiens, UniProt P48065); experiment: Inhibition of human BGT1/human GAT3 chimera B expresses in tsA201 cells assessed as reduction in [3H]GABA uptake after 3 mins by scintillation counting method; assay type: cell-based
# Outline: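 BGT1/GAT3 chimeric constructs transiently expressed in tsA201 cells. After about 24 h, cells were washed in HEPES-buffered HBSS (1 mM CaCl2, 1 mM MgCl2, pH 7.4). IC50 came from variable-slope sigmoidal regression. Triplicates, at least two independent experiments.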
# GABA transporter 2 = biological target: T1, GABA transporter 2 (Mus musculus, UniProt P31651); experiment: Inhibition of mouse BGT1 expressed in HEK293 cells assessed as reduction in [3H]GABA uptake after 3 mins by scintillation counting method; assay type: cell-based; settings: read-out: IC50
# T1 sequence (P31651 whole entry): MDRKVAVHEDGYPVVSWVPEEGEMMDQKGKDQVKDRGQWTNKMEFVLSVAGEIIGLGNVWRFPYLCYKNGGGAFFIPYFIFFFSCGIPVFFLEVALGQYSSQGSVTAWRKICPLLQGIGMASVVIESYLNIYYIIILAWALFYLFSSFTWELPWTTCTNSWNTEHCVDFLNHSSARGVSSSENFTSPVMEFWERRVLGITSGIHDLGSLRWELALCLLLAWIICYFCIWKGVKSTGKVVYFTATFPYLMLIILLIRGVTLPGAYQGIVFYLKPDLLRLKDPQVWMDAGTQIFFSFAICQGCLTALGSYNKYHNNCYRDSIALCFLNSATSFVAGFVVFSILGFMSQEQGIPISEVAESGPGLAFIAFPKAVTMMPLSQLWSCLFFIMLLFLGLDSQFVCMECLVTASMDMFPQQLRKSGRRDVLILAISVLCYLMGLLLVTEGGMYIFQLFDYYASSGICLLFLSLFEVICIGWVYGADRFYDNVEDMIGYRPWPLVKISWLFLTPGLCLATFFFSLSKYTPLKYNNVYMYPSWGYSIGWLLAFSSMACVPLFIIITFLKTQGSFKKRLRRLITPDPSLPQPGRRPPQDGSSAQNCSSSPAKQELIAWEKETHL
# Outline: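 HEK293 lines stably expressing a single mouse GAT subtype, kept under blasticidin-S (5 µg/mL) selection. Cells were assayed about 24 h after plating with 30 nM [3H]GABA plus varying compound concentrations for 3 min at 37 °C in HBSS buffered with 20 mM HEPES (1 mM CaCl2, 1 mM MgCl2, pH 7.4). Cells were washed ice-cold and radioactivity counted. IC50 came from sigmoidal variable-slope fits.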
# [2] = Solubility of compound in pH 7.4 phosphate buffer after 24 hrs by HPLC-UV method; assay type: physicochemical
# [3] = biological target: Sodium- and chloride-dependent GABA transporter 3 (Homo sapiens, UniProt P48066, L314Q); experiment: Inhibition of human GAT3 L314Q mutant expresses in tsA201 cells assessed as reduction in [3H]GABA uptake after 3 mins by scintillation counting method; assay type: cell-based
# Outline: (§1)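 Site-directed mutant transporters transiently transfected (PolyFect) into tsA201 cells, plated and used about 24 h later. Cells were washed with HBSS containing 20 mM HEPES, 1 mM CaCl2 and 1 mM MgCl2, pH 7.4. Uptake of 30 nM [3H]GABA was run with varied inhibitor concentrations for 3 min at 37 °C, then three ice-cold washes and scintillation counting. IC50 was taken from variable-slope sigmoidal fits. Triplicates, at least three independent experiments.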
# [4] = biological target: Sodium- and chloride-dependent betaine transporter (Homo sapiens, UniProt P48065, I386F); experiment: Inhibition of human BGT1 I386F mutant expressed in tsA201 cells assessed as reduction in [3H]GABA uptake after 3 mins by scintillation counting method; assay type: cell-based; settings: for pIC50: read-out: IC50
# Outline: (§2)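 tsA201 cells transiently transfected with wild-type or mutant human BGT1 (PolyFect) were plated about 24 h before assay. Three ice-cold washes followed, then scintillation counting.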
# [5] = biological target: T2, Sodium- and chloride-dependent GABA transporter 2 (Homo sapiens, UniProt Q9NSD5); experiment: Inhibition of human GAT2 expresses in tsA201 cells assessed as reduction in [3H]GABA uptake after 3 mins by scintillation counting method; assay type: cell-based
# T2 sequence (Q9NSD5 whole entry): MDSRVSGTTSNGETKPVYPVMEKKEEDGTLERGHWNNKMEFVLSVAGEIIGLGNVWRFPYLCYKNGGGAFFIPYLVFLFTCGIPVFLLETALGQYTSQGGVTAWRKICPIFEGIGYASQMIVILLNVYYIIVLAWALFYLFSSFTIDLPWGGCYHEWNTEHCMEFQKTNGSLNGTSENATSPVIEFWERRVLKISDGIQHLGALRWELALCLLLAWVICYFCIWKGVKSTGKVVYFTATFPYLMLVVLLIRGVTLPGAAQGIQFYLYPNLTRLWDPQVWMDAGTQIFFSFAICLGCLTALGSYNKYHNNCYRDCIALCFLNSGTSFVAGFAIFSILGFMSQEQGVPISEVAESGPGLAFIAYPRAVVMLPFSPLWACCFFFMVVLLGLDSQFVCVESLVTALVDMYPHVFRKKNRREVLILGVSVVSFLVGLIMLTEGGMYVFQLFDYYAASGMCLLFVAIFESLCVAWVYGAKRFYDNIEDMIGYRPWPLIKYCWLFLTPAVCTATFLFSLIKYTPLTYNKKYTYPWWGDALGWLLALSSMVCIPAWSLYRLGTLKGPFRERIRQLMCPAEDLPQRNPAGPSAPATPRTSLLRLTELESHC
# Outline: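 Wild-type human GAT transiently expressed in tsA201 cells via pcDNA5/FRT and PolyFect. Uptake of 30 nM [3H]GABA was run for 3 min at 37 °C in HBSS/20 mM HEPES with 1 mM CaCl2 and 1 mM MgCl2, pH 7.4, across a range of test concentrations. Ice-cold washes were followed by scintillation counting. IC50 was obtained by sigmoidal variable-slope fitting, reported as mean pIC50 ± S.E.M.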
# [6] = biological target: Sodium- and chloride-dependent GABA transporter 1 (Homo sapiens, UniProt P30531); assay type: cell-based
# [7] = biological target: 5-hydroxytryptamine receptor 2B (Homo sapiens) (UniProt P41595); experiment: Displacement of [3H]LSD from human 5-HT2B receptor expressed in HEK cell membranes at 10 uM after 90 mins by scintillation counting method
# [8] = biological target: Sodium- and chloride-dependent betaine transporter (Homo sapiens, UniProt P48065, Y453S); experiment: Inhibition of human BGT1 Y453S mutant expressed in tsA201 cells assessed as reduction in [3H]GABA uptake after 3 mins by scintillation counting method; assay type: cell-based; outline: as §2
# [9] = biological target: Sodium- and chloride-dependent betaine transporter (Homo sapiens, UniProt P48065, Q299L); experiment: Inhibition of human BGT1 Q299L mutant expressed in tsA201 cells assessed as reduction in [3H]GABA uptake after 3 mins by scintillation counting method; assay type: cell-based
# Outline: as §1, with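 “7.4.” for “7.4. Uptake of 30 nM [3H]GABA was run with varied inhibitor concentrations for 3 min at 37 °C, then three ice-cold washes and scintillation counting.”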
# Sodium- and chloride-dependent betaine transporter (Homo sapiens, UniProt P48065, I386F), sequence (P48065 whole entry I386F): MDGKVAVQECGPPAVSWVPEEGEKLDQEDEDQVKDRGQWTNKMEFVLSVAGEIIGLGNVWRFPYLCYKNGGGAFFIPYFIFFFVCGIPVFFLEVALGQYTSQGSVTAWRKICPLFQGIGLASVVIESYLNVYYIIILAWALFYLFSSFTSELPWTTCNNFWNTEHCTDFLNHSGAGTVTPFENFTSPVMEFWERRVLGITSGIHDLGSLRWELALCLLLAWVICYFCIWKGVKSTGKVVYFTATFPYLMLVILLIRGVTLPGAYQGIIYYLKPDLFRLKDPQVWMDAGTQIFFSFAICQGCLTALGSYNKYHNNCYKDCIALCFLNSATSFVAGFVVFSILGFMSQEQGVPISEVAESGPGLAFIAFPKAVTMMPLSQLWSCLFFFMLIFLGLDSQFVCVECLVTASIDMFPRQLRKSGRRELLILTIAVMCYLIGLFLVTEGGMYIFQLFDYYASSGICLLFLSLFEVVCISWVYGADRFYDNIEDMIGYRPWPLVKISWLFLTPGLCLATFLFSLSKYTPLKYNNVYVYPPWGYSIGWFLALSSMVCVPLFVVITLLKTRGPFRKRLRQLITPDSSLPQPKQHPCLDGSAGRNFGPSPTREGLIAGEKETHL
# 5-hydroxytryptamine receptor 2B (Homo sapiens), sequence (P41595 whole entry): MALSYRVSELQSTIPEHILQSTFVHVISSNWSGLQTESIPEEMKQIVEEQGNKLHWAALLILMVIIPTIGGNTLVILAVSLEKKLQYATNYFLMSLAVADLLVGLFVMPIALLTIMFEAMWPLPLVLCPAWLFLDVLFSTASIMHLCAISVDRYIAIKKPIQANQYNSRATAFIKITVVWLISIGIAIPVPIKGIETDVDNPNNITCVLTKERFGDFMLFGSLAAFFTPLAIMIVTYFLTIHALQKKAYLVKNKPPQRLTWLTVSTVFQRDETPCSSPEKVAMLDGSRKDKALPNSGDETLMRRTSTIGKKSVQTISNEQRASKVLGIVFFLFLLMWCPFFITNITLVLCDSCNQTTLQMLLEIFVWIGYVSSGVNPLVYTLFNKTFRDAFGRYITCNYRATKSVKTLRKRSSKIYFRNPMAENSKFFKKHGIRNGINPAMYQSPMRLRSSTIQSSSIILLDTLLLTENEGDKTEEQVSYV
# Sodium- and chloride-dependent GABA transporter 3, sequence (P48066 whole entry L314Q): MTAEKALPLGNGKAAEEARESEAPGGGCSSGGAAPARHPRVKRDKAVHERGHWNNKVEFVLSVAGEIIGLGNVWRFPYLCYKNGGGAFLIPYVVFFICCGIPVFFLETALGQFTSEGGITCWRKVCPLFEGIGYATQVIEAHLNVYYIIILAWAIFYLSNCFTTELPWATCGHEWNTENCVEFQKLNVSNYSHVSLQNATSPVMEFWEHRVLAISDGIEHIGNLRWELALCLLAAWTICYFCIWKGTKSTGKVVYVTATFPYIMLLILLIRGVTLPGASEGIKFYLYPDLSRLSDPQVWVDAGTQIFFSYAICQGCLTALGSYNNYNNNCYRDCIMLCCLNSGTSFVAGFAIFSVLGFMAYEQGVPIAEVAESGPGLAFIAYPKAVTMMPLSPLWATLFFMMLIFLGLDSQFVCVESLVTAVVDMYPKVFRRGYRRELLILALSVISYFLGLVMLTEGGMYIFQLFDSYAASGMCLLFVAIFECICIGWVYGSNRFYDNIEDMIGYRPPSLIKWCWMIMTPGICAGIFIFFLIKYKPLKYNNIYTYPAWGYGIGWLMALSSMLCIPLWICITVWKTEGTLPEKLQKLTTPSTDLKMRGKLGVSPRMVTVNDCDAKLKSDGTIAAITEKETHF
# Sodium- and chloride-dependent betaine transporter (Homo sapiens, UniProt P48065, Q299L), sequence (P48065 whole entry Q299L): as the sequence (P48065 whole entry I386F) above, with Q299L, F386I counted along it
# Sodium- and chloride-dependent betaine transporter (Homo sapiens, UniProt P48065), sequence (P48065 whole entry, looked up): as the sequence (P48065 whole entry I386F) above, with F386I counted along it
# Sodium- and chloride-dependent betaine transporter (Homo sapiens, UniProt P48065, Y453S), sequence (P48065 whole entry Y453S): as the sequence (P48065 whole entry I386F) above, with F386I, Y453S counted along it
# Sodium- and chloride-dependent GABA transporter 1, sequence (P30531 whole entry): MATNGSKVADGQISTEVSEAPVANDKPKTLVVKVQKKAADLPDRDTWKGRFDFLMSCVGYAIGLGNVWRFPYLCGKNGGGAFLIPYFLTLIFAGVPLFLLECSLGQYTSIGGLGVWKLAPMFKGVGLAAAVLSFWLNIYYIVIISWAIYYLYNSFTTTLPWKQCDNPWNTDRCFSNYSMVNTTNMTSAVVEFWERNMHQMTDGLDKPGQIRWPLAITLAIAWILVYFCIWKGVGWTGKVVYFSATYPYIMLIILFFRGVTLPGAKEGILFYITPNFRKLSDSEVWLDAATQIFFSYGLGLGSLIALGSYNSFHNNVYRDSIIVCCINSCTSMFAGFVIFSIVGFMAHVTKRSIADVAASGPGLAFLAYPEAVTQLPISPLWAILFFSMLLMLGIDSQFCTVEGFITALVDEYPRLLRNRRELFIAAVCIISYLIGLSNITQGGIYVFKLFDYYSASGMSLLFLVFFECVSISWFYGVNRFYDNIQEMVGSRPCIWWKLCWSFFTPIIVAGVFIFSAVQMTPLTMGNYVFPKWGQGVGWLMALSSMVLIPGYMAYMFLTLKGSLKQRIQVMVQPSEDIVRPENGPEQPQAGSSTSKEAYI
SMILES,pIC50 [1],pIC50 (GABA transporter 2),solubility at 24 h [2],pIC50 [3],pIC50 [4],IC50 ([4]; read-out: pIC50 (converted)),pIC50 ([5]; read-out: IC50),pIC50 ([6]; read-out: IC50),inhibition [7],pIC50 [8],pIC50 [9],pIC50 [5],pIC50 [6]
O=C(NC1CCN(Cc2ccccc2)CC1)c1ccc(Cl)nc1Cl,< 3.00,4.43,610 µg/mL,3.39,4.33,43.7 µM,3.32,< 3.00,Active,4.60,5.10,,
O=C(NC1CCN(Cc2ccccc2)CC1)c1ccc(Cl)cc1Cl,< 3.00,4.49,40 µg/mL,3.34,5.10,,,,Active,4.72,5.52,< 4.00,< 4.00

# — ChEMBL document CHEMBL4028872, “Structure-Activity Relationship, Pharmacological Characterization, and Molecular Modeling of Noncompetitive Inhibitors of the Betaine/γ-Aminobutyric Acid Transporter 1 (BGT1)” (J Med Chem, 2017)
